High-throughput results deposited in PubChem by Sanford-Burnham Center for Chemical Genomics.
G6PDH CS: L. mesenteroides G6PDH inhibition counter-screen | Purified L. mesenteroides G6PDH, diaphorase/resazurin coupled fluorescence, 45 min | inhibition, % at 5 µM | actives 0.12% (n = 200,000); in the data active = inhibition above about 50%
Diaph act CS: diaphorase activation or chemical reduction counter-screen; Diaphorase/resazurin coupled assay, resorufin fluorescence, 16 min; active compounds read high; 1 = vehicle wells, 0 = NADH-free wells; actives 0.005% (n = 190,000); activation factor at 20 µM; AID 1229;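 active = diaphorase activity raised at least twofold by the compound at 20 µM; inactive = activation factor below 2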
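Assay system: Purified diaphorase enzyme from Clostridium kluyveri | Amount: Enzyme 0.07 U/mL final | Dosing: Compound 20 µM once, DMSO 1% | Timing: 16 min reaction at room temperature | Detection: Fluorescence, excitation 544 nm and emission 590 nm | Evaluation: Higher resorufin formation from activation or reduction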
HKDC1 inh: inhibitors of human hexokinase HKDC1 | recombinant HKDC1, G6PDH/diaphorase resazurin coupled fluorescence | inhibition, % at 20 µM | actives 0.16% (n = 340,000) | AID 493160;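 active = inhibition above about 35% when tested at 20 µM, limit read from the data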
Target sequence (Q2TB90 whole entry, looked up): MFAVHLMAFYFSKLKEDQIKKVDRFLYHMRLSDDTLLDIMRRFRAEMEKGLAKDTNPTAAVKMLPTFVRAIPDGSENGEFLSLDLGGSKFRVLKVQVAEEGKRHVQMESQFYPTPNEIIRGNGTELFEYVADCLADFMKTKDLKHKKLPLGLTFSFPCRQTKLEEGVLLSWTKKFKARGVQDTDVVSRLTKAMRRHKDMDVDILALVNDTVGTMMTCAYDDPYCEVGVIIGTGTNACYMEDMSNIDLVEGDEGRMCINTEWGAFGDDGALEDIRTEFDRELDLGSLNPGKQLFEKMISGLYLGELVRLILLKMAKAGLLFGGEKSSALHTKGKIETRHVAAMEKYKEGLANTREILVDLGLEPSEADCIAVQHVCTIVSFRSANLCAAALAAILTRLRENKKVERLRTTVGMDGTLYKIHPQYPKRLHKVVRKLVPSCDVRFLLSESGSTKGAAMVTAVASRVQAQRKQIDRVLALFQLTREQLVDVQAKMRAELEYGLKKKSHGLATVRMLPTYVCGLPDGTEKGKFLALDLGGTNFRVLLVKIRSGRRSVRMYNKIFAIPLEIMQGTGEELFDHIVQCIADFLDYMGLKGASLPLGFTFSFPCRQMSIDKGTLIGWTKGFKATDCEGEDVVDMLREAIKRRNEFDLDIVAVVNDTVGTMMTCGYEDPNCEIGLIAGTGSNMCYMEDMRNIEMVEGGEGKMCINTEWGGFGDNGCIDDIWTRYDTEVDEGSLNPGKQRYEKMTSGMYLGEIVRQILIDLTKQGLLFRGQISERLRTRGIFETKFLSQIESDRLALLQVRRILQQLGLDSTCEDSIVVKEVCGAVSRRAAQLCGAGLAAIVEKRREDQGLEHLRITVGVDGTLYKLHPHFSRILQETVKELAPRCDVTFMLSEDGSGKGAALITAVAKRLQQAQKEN
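Assay system: in-house recombinant HK5 (HKDC1) enzyme. Input: HKDC1 at 5 µg/mL. Medium: Tris pH 8.0 buffer with MgCl2, Tween-20, BSA, BME. Dosing: single 20 µM dose. Schedule: 90 min reaction incubation at room temperature, dark. Signal: resazurin-to-resorufin fluorescence via G6PDH and diaphorase coupling, 525/613 nm. Controls: DMSO-enzyme wells negative, buffer-substituted wells positive.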
PfG6PD inh: PfG6PD (Plasmodium falciparum) enzyme inhibition; actives 0.78% (n = 350,000); PfGluPho enzyme, NADPH resazurin-diaphorase fluorescence; AID 504690; inhibition, % at 20 µM;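 active = inhibition reaching at least a set limit at 20 µM in the primary screen, cut at about 59% in these data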
Diaph inh CS: counter-screen for diaphorase-based assays: diaphorase inhibitors and chemical oxidizers; diaphorase resazurin-to-resorufin fluorescence, NADH, 16 min; bacterial (C. kluyveri) enzyme, not human; inhibition, % at 20 µM; actives 0.69% (n = 190,000);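 active = primary screen inhibition at 20 µM above a set limit, cut at about 50% in these data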
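Test system: bacterial diaphorase enzyme (C. kluyveri); Quantity: 0.14 U/mL diaphorase, enzyme working solution; Times: reaction incubation of 16 min at room temperature; Measured by: fluorescence of resorufin formed from resazurin, Ex 544/Em 590 nm; Benchmarks: positive control minus NADH, DMSO neutral control.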
HKDC1 act conf2: HKDC1 (human) activation, single-dose confirmed. shares compounds with HKDC1 inh. recombinant HKDC1, G6PDH/diaphorase resazurin fluorescence; active compounds read low. inhibition, % at 20 µM. actives 14% (n = 740);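 active = inhibition at or below a set negative limit, negative inhibition meaning the enzyme was activated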
PfGluPho conf: confirmation of Plasmodium falciparum G6PD inhibitors; recombinant PfGluPho, NADPH-diaphorase-resazurin fluorescence; shares compounds with PfG6PD inh; AID 504753; inhibition, % at 20 µM; actives 34% (n = 2,400);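 active = inhibition of at least 50% at 20 µM in any single replicate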
Diaphorase 10uM: counter-screen for P. falciparum G6PD inhibitors: diaphorase inhibitors, oxidizers; shares compounds with PfG6PD inh; diaphorase-coupled resazurin reduction, fluorescence, NADPH 10 uM; actives 39% (n = 820); inhibition, % at 20 µM;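 active = average inhibition reaching 50% or more with the compound at 20 µM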;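 also: resorufin red fluorescence formed as diaphorase reduces resazurin using NADPH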
Diaphorase 30uM: inhibits diaphorase or oxidizes, flagging false PfG6PD hits; Diaphorase/resazurin coupled assay, resorufin fluorescence, 30 uM NADPH; AID 504863; actives 29% (n = 820); shares compounds with PfG6PD inh; inhibition, % at 20 µM;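 active = inhibition averaging 50% or more, tested at 20 µM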
Hits are given with their value; . = inactive; / = no result shown. Sampled rows, rich in hits. Any-hit rate of the full collection: about 1.3%.

SMILES | G6PDH CS | Diaph act CS | HKDC1 inh | PfG6PD inh | Diaph inh CS | HKDC1 act conf2 | PfGluPho conf | others
NC1=CC(=O)C(=O)c2ccccc21 | / | / | 49 | 71 | / | . | .
COCCN1C=C2C(=O)C(C)(OC(=O)CCC(=O)OC)C(=O)C(Br)=C2C=C1c1ccc(OC)cc1 (stereo not drawn) | / | / | 38 | 94 | / | . | .
Cc1ccc(C(=O)c2c(C)oc3c2C(=O)C(=O)c2ccccc2-3)cc1 | 63 | . | 48 | 107 | 57 | . | 92 | Diaphorase 10uM=92;Diaphorase 30uM=98
COc1ccccc1CCNC(=O)CNC(=O)Cc1cccc2ccccc12 | / | / | . | . | / | / | /
CN(C)Cc1c(O)ccc2c3c(c(=O)oc12)CCCCC3 | . | . | . | . | . | / | /
O=C1C(Cl)=C(NCCc2ccccc2)C(=O)c2ccccc21 | / | / | 53 | 97 | / | . | 80 | Diaphorase 10uM=.;Diaphorase 30uM=.
Cc1ccc(CNC(=O)c2ccc(OCC(C)C)cc2)n1C | / | / | . | . | / | / | /
CC(=NNC(=S)Nc1cccc(C)c1)c1ccccn1 | / | / | . | . | / | -60.1 | /
O=C(c1ccccc1)c1n[nH]c(-c2ccccc2)cc1=O | . | . | . | . | . | . | /
CC(C)c1nc2oc3c(NCC4CCCO4)ncnc3c2c2c1COC(C)(C)C2 (stereo not drawn) | . | . | 40 | 66 | 90 | . | .
Cc1cc(C(=O)Nc2ccc([N+](=O)[O-])cn2)cs1 | / | / | . | . | / | / | /
CN(Cc1ccc(F)cc1)S(=O)(=O)c1nnc(NC(=O)c2ccccc2)s1 | / | / | . | . | / | / | /
C[n+]1c(-c2ccccc2)cc2c(=Cc3ccc([N+](=O)[O-])cc3)c3ccccc3n21 | / | / | 36 | 76 | / | . | 50 | Diaphorase 10uM=.;Diaphorase 30uM=.
COC(=O)CCC(=O)OC1(C)C(=O)C2=CN(C3CCCC3)C(c3ccc(OC)cc3)=CC2=C(Br)C1=O (stereo not drawn) | / | / | 38 | 70 | / | . | 67 | Diaphorase 10uM=56;Diaphorase 30uM=51
COC(=O)CCCC1=CC2=C(c3ccccc3)C(=O)C(C)(OC(=O)C3CCCC3)C(=O)C2=CN1C1CC1 (stereo not drawn) | / | / | . | . | / | / | /
Cc1ccc(NC(=O)CCC(=O)N/N=C/c2ccccc2O)cc1 | / | / | . | . | / | / | /
COC(=O)CCC(=O)OC1(C)C(=O)C2=CN(c3ccc(OC)cc3)C(c3ccc(OC)cc3)=CC2=C(Br)C1=O (stereo not drawn) | / | / | . | 71 | / | . | 48 | Diaphorase 10uM=.;Diaphorase 30uM=.
CCOC(=O)C1CCN(C(=O)Nc2ccc3oc(C)nc3c2)CC1 | . | . | . | . | . | / | /
CC1=NOC(=O)/C1=C\c1ccc(-c2cccc(Cl)c2)o1 | . | . | 38 | 72 | . | . | .
Cc1sc(NC(=O)c2ccccc2)c(C(=O)NC(C)C)c1C | . | . | . | . | . | / | /
COc1ccc(CN2C(=O)c3cccnc3C2O)cc1 (stereo not drawn) | . | . | 40.9 | . | . | . | /
O=C1C=CC(=O)C(C2=C3C(=O)N(CCc4ccccc4)CC(=O)N3CCC2)=C1 | . | . | 63 | 110 | . | . | 114 | Diaphorase 10uM=99;Diaphorase 30uM=82
c1ccc2[nH]c(CSc3nnc(-c4ccncc4)o3)nc2c1 | . | . | . | . | . | / | /
C=CCN1C=C2C(=O)C(C)(OC(=O)CCC(=O)OC)C(=O)C(Br)=C2C=C1c1ccc(OC)cc1 (stereo not drawn) | / | / | 36 | 86 | / | . | 55 | Diaphorase 10uM=.;Diaphorase 30uM=.
CC(C)CNC(=O)COC(=O)CNC(=O)c1cc(Cl)cc([N+](=O)[O-])c1 | . | . | . | . | . | . | /
SMILES | G6PDH CS | Diaph act CS | HKDC1 inh | PfG6PD inh | Diaph inh CS | HKDC1 act conf2 | PfGluPho conf | others
COc1ccc(S(=O)(=O)N2CCOCC2)cc1NC(=O)Cc1coc2cc(C)c(C)cc12 | / | / | . | . | / | / | /
COc1ccc(N2C3=C(CC4=C2CCCC4=O)C(=O)CCC3)cc1 | . | . | . | 97 | 64 | . | .
Cc1ccc(C(=O)c2coc3c2C(=O)C(=O)c2ccccc2-3)cc1 | 58 | . | 57 | 110 | 58 | . | 110 | Diaphorase 10uM=93;Diaphorase 30uM=100
Cc1ccccc1NC(=S)N/N=C/c1ccc(O)cc1O | / | / | . | . | / | . | /
Cc1cc2nc(-c3ccc(SCC(=O)NC(C)C)nc3)[nH]c2cc1C | . | . | / | / | . | / | /
COc1ccccc1NC(=S)NN=C(C)c1ccccn1 | / | / | . | . | / | -61.0 | /
Cc1oc2c(c1C(=O)c1ccc(Cl)cc1)C(=O)C(=O)c1ccccc1-2 | 60 | . | 55 | 117 | 60 | . | 88 | Diaphorase 10uM=83;Diaphorase 30uM=77
CCCC[n+]1c2ccccc2cc2ccccc21 | / | / | 41.9 | . | / | . | /
O=C(C[C@@H]1C/C=C\CC[C@H](Cc2ccc(F)cc2)C(=O)OC[C@@H]2CCCN2C1=O)N[C@H](CO)Cc1ccccc1 | / | / | . | . | / | / | /
COc1ccc(COC(=O)c2ccc(Br)c(S(=O)(=O)N3CCOCC3)c2)cc1F | / | / | . | . | / | / | /
CCOC(=O)/C(=N/Nc1ccccc1OC)N1CCCc2ccccc21 | / | / | . | . | / | / | /
CCOc1ccc(N)c(SSc2cc(OCC)ccc2N)c1 | / | / | . | 68 | / | . | .
Cc1csc(CN(C)C(=O)CC2C(=O)NCCN2Cc2ccc(F)cc2Cl)n1 (stereo not drawn) | / | / | . | . | / | / | /
O=S(=O)(c1ccc(Cl)cc1)N1CCN=C1SCc1cccc(Cl)c1 | . | . | . | . | . | / | /
CN(C)c1ccc(C=c2c3cc(O)ccc3n3c2cc(-c2ccccc2)[n+]3C)cc1 | / | / | 56 | 83 | / | . | 89 | Diaphorase 10uM=.;Diaphorase 30uM=.
Cc1ccc2[nH]c3c(N4CCN(Cc5ccccc5)CC4)ncnc3c2c1 | . | . | . | . | . | / | /
O=c1c2ccccc2oc2cc(C#Cc3ccccn3)ccc12 | / | / | . | . | / | / | /
Cc1cccn2c(=O)c3cc(C(=O)NC4CCCC4)c(=N)n(CCc4ccccc4)c3nc12 | / | / | . | . | / | / | /
CC(C)c1ccc(C(=O)Nc2nnc(S(=O)(=O)N3CCCCC3)s2)cc1 | / | / | . | . | / | / | /
